Data set [1] can be described thus: Half life in Wistar rat at 30 mg/kg, po administered as single dose via gavage by LC-MS/MS analysis. Type of data set: ADME, organism-based. The conditions noted are these: in vivo. In a few lines: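 Single oral gavage dose of 30 mg/kg given to male and female Wistar rats. PK parameters are reported as the mean of males and females.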
In data set [2] the test system is Mus musculus. The experiment in a line: Antiarthritic activity in DBA/1 mouse assessed as decrease in collagen-induced arthritic score at 50 mg/kg, bid administered on day 22 post second injection of type 2 collagen. Format: functional, organism-based. In a few lines:
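Collagen-induced arthritis in male DBA/1 mice. Dosing at 50 mg/kg b.i.d. began on day 22, one day after the second (boost) injection of type II collagen.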

Another data set deals with CYP1A2 (Homo sapiens, UniProt P05177). The experiment in a line: Inhibition of CYP1A2 (unknown origin) at 10 uM by fluorimetric assay relative to control. Type of data set: ADME. In a few lines: (§1)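 CYP1A2, CYP2C9, CYP2C19, CYP3A4 and CYP2D6 were tested as a panel for cytochrome P450 interaction.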
CYP1A2, sequence (P05177 whole entry): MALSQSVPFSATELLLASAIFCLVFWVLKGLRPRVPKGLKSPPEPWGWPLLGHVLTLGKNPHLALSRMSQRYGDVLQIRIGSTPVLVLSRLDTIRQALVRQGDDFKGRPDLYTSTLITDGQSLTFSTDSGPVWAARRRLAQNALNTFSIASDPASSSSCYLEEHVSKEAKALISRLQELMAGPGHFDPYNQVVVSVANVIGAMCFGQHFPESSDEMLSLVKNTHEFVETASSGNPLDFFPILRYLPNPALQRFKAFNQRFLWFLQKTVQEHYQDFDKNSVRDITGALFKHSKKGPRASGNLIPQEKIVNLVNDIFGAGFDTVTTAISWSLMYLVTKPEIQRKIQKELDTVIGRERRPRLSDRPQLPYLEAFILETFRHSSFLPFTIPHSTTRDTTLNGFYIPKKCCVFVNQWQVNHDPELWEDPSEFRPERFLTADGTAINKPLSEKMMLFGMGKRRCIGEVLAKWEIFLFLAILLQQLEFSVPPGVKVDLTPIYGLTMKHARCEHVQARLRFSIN
Data set [3] has as its system Rattus norvegicus. Briefly: Toxicity in Wistar rat assessed as effect on microscopic appearance of spleen at 100 to 2500 mg/kg, po administered for 48 hrs followed by administration of 300 mg/kg, bid for 7 days starting 8 hrs interval between first and second dose measured after 7 days. Type of data set: organism-based. The conditions noted are these: in vivo, 168 h.

The nature of data set [4]: Ratio of Cmax in Wistar rat at 30 mg/kg, po administered as single dose via gavage to IC50 for P38 MAPKalpha in LPS-stimulated human whole blood assessed as decrease in TNFalpha level.
The subject of data set [5] is Rattus norvegicus. The experiment in a line: Toxicity in Wistar rat assessed as effect on number of blood cells at 100 to 2500 mg/kg, po administered for 48 hrs followed by administration of 300 mg/kg, bid for 7 days starting 8 hrs interval between first and second dose measured after 7 days. Type of data set: organism-based. Conditions: in vivo, 168 h. In a few lines:
(§2)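 Wistar rats, maximum-tolerated-dose estimate in two steps. Step one: single oral doses of 100 (n = 1), 500 (n = 1) and 2500 mg/kg (n = 3), with clinical signs watched for 48 h. Step two: 300 mg/kg (n = 5) twice daily for 7 days, second dose 8 h after the first. After 7 days, body weight gain, blood cell number and composition, liver enzymes, and macroscopic liver and spleen were recorded.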

The test system of data set [6] is Rattus norvegicus. Briefly: Toxicity in Wistar rat assessed as effect on composition of blood cells at 100 to 2500 mg/kg, po administered for 48 hrs followed by administration of 300 mg/kg, bid for 7 days starting 8 hrs interval between first and second dose measured after 7 days. Format: organism-based. Conditions: in vivo, 168 h. In a few lines: as §2
The target of data set [7] is Mitogen-activated protein kinase 11 (Homo sapiens) (UniProt Q15759). Briefly: Inhibition of p38beta (unknown origin) at 10 uM relative to control.
Mitogen-activated protein kinase 11 (Homo sapiens), sequence (Q15759 whole entry): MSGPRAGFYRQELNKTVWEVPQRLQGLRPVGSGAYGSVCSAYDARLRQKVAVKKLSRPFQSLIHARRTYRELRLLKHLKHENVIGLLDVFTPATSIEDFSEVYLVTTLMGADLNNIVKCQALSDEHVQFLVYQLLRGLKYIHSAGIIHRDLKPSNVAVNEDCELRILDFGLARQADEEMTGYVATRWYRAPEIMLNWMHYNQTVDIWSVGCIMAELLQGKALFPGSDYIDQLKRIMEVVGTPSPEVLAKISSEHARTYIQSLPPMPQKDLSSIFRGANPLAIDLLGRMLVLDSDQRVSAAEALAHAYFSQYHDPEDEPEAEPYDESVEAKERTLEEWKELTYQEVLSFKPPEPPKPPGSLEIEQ
Data set [8] can be described thus: Tmax in Wistar rat at 30 mg/kg, po administered as single dose via gavage by LC-MS/MS analysis. Format: ADME, organism-based. Conditions: in vivo. In a few lines:
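Male and female Wistar rats each received a single 30 mg/kg oral gavage dose. Tmax is the mean of males and females.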

Data set [9] has as its target Mitogen-activated protein kinase 10 (Homo sapiens) (UniProt P53779). The experiment in a line: Inhibition of human recombinant full length N-terminal His6 tagged JNK3 expressed in Sf21 cells at 10 uM relative to control.
In a further data set the target is CYP2C19 (Homo sapiens, UniProt P33261). Briefly: Inhibition of CYP2C19 (unknown origin) at 10 uM by fluorimetric assay relative to control. Format: ADME. In a few lines:
as §1

The subject of data set [10] is Mus musculus. The experiment in a line: Toxicity in DBA/1 mouse model of collagen-induced arthritis at 50 mg/kg, bid administered on day 22 post second injection of type 2 collagen. Type of data set: organism-based. Conditions: in vivo. In a few lines:
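Male DBA/1 mice with collagen-induced arthritis were dosed at 50 mg/kg b.i.d. starting on day 22, 1 day after the type II collagen boost. Animals were monitored for signs of toxicity, including body weight loss relative to controls.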

A short description of data set [11]: AUC (0 to t) in Wistar rat at 30 mg/kg, po administered as single dose via gavage by LC-MS/MS analysis. Format: ADME, organism-based. Conditions: in vivo. The method, boiled down:
(§3)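 Male and female Wistar rats received a single oral gavage of 30 mg/kg. Parameters are given as the mean of the two sexes.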

The target in a further data set is CYP2C9 (Homo sapiens, UniProt P11712). The experiment in a line: Inhibition of CYP2C9 (unknown origin) at 10 uM by fluorimetric assay relative to control. Type of data set: ADME. The method, boiled down: as §1
CYP2C9, sequence (P11712 whole entry): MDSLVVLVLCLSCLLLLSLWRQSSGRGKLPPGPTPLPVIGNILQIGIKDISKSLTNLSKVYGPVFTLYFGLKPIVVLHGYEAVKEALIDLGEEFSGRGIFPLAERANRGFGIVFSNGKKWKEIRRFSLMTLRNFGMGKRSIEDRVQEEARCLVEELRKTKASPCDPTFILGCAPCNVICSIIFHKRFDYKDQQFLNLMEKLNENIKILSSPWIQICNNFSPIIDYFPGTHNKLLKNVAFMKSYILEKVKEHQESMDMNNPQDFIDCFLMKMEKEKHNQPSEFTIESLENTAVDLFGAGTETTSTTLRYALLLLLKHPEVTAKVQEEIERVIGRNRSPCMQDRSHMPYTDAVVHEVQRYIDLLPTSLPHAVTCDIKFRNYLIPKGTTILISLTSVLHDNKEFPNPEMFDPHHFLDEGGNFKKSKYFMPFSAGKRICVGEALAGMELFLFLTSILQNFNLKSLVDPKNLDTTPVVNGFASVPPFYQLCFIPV
Data set [12] addresses Voltage-gated inwardly rectifying potassium channel KCNH2 (Homo sapiens, UniProt Q12809). The experiment in a line: Inhibition of human ERG expressed in HEK293 cells by patch clamp method. Format: cell-based.
Data set [13] has as its system Rattus norvegicus. The experiment in a line: Protection against LPS-induced endotoxemia in Wistar rat assessed as inhibition of plasma TNFalpha level at 10 mg/kg, po pretreated for 1 hr followed by LPS addition measured after 90 mins relative to control. Format: functional.
The target in the next data set is CYP2D6 (Homo sapiens, UniProt P10635). Briefly: Inhibition of CYP2D6 (unknown origin) at 10 uM by fluorimetric assay relative to control. Type of data set: ADME. The method, boiled down: as §1
CYP2D6, sequence (P10635 whole entry): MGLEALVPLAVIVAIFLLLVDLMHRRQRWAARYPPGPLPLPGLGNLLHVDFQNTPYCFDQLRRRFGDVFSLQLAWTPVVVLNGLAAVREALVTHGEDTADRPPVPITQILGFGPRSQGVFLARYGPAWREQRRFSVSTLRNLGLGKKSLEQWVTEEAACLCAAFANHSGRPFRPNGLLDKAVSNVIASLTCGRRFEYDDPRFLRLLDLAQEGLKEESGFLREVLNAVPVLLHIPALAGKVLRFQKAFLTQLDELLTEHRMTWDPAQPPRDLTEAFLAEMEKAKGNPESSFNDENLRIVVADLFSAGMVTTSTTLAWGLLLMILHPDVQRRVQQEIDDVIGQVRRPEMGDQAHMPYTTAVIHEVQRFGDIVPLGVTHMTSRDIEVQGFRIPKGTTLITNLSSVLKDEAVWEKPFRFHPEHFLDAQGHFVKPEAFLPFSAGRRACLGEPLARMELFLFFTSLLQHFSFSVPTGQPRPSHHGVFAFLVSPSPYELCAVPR
Data set [14] deals with Rattus norvegicus. The experiment in a line: Toxicity in Wistar rat assessed as death at 100 to 2500 mg/kg, po administered for 48 hrs followed by administration of 300 mg/kg, bid for 7 days with 8 hrs interval between first and second dose measured after 7 days. Conditions: in vivo, 168 h. Format: organism-based. In a few lines:
as §2

In the next data set the target is CYP3A4 (Homo sapiens, UniProt P08684). Briefly: Inhibition of CYP3A4 (unknown origin) at 10 uM by fluorimetric assay relative to control. Format: ADME. The method, boiled down: as §1
CYP3A4, sequence (P08684 whole entry): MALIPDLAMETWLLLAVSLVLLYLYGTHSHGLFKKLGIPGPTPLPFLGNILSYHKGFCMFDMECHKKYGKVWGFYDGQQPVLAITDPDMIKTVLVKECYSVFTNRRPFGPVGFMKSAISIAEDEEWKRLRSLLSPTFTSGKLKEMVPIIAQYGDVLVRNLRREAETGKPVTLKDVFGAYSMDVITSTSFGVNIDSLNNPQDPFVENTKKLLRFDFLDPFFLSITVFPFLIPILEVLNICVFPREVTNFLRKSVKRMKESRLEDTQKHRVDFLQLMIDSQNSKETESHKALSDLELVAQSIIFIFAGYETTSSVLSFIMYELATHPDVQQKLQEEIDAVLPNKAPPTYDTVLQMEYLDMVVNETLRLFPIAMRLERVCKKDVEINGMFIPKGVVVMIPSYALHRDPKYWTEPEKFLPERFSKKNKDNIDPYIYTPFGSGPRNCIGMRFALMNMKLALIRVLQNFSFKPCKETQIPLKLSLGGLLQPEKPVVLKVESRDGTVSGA
In data set [15] the test system is Rattus norvegicus. Briefly: Toxicity in Wistar rat assessed as effect on liver enzyme at 100 to 2500 mg/kg, po administered for 48 hrs followed by administration of 300 mg/kg, bid for 7 days starting 8 hrs interval between first and second dose measured after 7 days. Type of data set: organism-based. The conditions noted are these: in vivo, 168 h. In a few lines: as §2

Data set [16] in a line: Fraction unbound in human plasma at 5 uM by equilibrium dialysis relative to control. Format: ADME, cell-free. A general note: In equilibrium dialysis free small molecules cross a membrane that holds back macromolecules.
In data set [17] the test system is Rattus norvegicus. Briefly: Toxicity in Wistar rat assessed as change in body weight at 100 to 2500 mg/kg, po administered for 48 hrs followed by administration of 300 mg/kg, bid for 7 days starting 8 hrs interval between first and second dose measured after 7 days. Type of data set: organism-based. The conditions noted are these: in vivo, 168 h. In a few lines: as §2

Data set [18] can be described thus: Cmax in Wistar rat at 30 mg/kg, po administered as single dose via gavage by LC-MS/MS analysis. Type of data set: ADME, organism-based. The arrangement: dose 30 mg/kg, route oral. Conditions: in vivo. In a few lines:
as §3

Data set [19] deals with Rattus norvegicus. The experiment in a line: Toxicity in Wistar rat assessed as effect on microscopic appearance of liver at 100 to 2500 mg/kg, po administered for 48 hrs followed by administration of 300 mg/kg, bid for 7 days starting 8 hrs interval between first and second dose measured after 7 days. Format: organism-based. Conditions: in vivo, 168 h.
The nature of data set [20]: Fraction unbound in human plasma. Format: ADME, cell-free. In a few lines: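 Plasma protein binding measured in human, Sprague–Dawley rat and Cynomolgus monkey plasma at 1, 10 and 30 μM compound. Reported as unbound fraction (%).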
Data set [21] concerns the target Mitogen-activated protein kinase 14 (Homo sapiens, UniProt Q16539). Briefly: Inhibition of p38alpha MAPK (unknown origin).
Data set [22] can be described thus: Apparent permeability in human Caco2 cells at 10 uM. Format: ADME, cell-based. The conditions noted are these: Caco-2. (In general: Passage across Caco-2 layers is used to estimate intestinal permeability.)
The subject of data set [23] is Rattus norvegicus. The experiment in a line: In vivo inhibition of P38 MAPKalpha in Lewis rat assessed as decrease in LPS-stimulated TNFalpha level in serum at 30 mg/kg pretreated for 3 hrs followed by LPS addition measured after 1.5 hrs post dose. Format: functional, organism-based.
Data set [24] has as its system Rattus norvegicus. The experiment in a line: In vivo inhibition of P38 MAPKalpha in Sprague-Dawley rat assessed as decrease in LPS-stimulated TNFalpha level in serum at 3 mg/kg, po pretreated for 1 hr followed by LPS addition measured after 2 hrs relative to control. Type of data set: functional.
Data set [25] concerns Rattus norvegicus. Briefly: In vivo inhibition of P38 MAPKalpha in Lewis rat assessed as decrease in LPS-stimulated TNFalpha level in serum at 30 mg/kg pretreated for 1 hrs followed by LPS addition measured after 1.5 hrs post dose. Format: functional, organism-based.
For another data set, the species on record is Homo sapiens. Briefly: Inhibition of PDE4 in LPS-stimulated human whole blood assessed as decrease in leukotriene B4 level in plasma.
Data set [26] deals with Liver. Briefly: Drug level in human liver microsomes treated with CBS-3595 at 10 to 100 uM. Type of data set: ADME, microsome. The method, boiled down:
(§4)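 Test compound incubated at 10, 30 and 100 μM with liver microsomes from rat, Cynomolgus monkey or human, and metabolites monitored.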
In general terms: Liver microsomes are vesicles of endoplasmic reticulum, rich in cytochrome P450 enzymes.

Data set [27] can be described thus: Drug level in cynomolgus monkey liver microsomes treated with CBS-3595 at 10 to 100 uM. Type of data set: ADME, Macaca fascicularis, microsome. In a few lines:
as §4

In data set [28] the test system is Liver. Briefly: Drug level in rat liver microsomes treated with CBS-3595 at 10 to 100 uM. Format: ADME, microsome. The method, boiled down:
as §4

Broadly, the half-life is how long it takes for the measured level to halve. Broadly, the inhibition is the change of the read-out against control, counted positive when it falls. As usually defined, the Tmax is the time at which the peak concentration occurs. By AUC(0-t) is commonly meant the area under the concentration-time curve up to a stated or last time point. One may read the IC50 as the concentration that gives 50% inhibition. Usually inhibition in vivo stands for the drop in the measured response relative to a control, in per cent. One may read the fraction unbound as free concentration divided by total concentration. What is called Cmax is the highest concentration seen after dosing. A word on the Papp: it is a coefficient for how fast a substance crosses the barrier.

Structures are written as SMILES. Values joined by “and” are separate entries in the source; they are usually repeats but may differ in a detail not shown here. Equal entries are not always repeated. Active and inactive are the calls of the source. The calls are words filed in the database; no cut-off is given here.

Voltage-gated inwardly rectifying potassium channel KCNH2, sequence (Q12809 whole entry): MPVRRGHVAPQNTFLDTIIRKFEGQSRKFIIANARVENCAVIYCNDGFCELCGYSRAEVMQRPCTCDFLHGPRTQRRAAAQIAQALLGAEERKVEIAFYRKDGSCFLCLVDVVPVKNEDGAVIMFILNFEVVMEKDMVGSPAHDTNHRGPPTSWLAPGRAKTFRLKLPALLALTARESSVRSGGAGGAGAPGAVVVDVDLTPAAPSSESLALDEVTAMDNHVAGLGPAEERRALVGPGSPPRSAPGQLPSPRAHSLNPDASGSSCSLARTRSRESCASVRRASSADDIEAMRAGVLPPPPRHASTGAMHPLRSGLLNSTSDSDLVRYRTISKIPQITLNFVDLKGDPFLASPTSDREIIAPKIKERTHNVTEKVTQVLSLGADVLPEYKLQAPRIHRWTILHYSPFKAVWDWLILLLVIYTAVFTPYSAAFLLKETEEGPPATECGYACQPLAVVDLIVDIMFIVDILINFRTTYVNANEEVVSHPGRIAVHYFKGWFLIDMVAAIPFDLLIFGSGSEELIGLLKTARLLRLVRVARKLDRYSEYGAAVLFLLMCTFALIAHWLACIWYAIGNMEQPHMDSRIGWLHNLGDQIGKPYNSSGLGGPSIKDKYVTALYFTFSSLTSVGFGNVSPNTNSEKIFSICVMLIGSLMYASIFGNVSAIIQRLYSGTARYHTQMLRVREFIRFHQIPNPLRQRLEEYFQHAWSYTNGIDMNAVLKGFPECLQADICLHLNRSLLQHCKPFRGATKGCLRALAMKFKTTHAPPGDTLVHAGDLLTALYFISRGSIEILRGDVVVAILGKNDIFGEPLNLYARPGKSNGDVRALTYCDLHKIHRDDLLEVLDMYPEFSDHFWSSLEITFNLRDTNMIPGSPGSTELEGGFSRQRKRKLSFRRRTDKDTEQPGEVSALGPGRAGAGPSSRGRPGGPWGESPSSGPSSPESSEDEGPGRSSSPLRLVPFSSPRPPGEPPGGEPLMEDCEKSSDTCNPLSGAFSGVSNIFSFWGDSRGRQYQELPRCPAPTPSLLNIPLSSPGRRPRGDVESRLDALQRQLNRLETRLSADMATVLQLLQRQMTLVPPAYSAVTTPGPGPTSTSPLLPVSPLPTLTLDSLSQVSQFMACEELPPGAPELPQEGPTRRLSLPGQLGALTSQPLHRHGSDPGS
Mitogen-activated protein kinase 14, sequence (Q16539 whole entry): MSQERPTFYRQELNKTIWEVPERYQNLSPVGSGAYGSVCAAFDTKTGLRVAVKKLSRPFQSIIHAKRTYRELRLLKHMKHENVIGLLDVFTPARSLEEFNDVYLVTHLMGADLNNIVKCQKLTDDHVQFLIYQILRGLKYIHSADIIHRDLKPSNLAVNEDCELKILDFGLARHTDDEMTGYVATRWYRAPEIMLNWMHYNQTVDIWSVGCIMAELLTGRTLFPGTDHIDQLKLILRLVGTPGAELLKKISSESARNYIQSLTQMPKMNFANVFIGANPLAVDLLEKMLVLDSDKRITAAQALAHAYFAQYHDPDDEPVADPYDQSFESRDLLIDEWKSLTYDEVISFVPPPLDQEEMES
Mitogen-activated protein kinase 10 (Homo sapiens), sequence (P53779 whole entry): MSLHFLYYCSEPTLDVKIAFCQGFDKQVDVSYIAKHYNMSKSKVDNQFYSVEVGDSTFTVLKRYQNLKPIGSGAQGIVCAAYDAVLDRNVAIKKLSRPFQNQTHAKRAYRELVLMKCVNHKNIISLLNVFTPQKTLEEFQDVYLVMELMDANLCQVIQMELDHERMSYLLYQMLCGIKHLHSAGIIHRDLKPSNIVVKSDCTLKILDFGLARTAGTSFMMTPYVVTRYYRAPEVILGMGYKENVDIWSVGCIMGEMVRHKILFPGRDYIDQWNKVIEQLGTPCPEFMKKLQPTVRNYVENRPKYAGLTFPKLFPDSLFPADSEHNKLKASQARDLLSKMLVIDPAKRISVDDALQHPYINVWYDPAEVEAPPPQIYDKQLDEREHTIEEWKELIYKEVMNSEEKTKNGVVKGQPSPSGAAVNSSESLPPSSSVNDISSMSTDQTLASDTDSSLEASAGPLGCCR
CYP2C19, sequence (P33261 whole entry): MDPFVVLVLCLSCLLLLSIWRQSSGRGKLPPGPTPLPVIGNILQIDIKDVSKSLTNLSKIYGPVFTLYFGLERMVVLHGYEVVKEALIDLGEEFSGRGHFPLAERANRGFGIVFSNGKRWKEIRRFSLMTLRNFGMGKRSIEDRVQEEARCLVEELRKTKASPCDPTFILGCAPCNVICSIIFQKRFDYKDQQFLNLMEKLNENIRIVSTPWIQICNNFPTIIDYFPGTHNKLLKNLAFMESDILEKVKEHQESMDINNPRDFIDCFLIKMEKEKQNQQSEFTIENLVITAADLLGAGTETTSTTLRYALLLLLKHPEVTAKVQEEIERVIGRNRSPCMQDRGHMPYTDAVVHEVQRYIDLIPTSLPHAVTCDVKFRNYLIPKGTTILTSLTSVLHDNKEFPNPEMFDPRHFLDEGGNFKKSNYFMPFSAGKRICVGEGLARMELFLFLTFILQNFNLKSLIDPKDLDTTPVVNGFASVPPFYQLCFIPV

The compound `CSc1nc(-c2ccc(F)cc2)c(-c2ccnc(NC(C)=O)c2)n1C` had a half-life in [1] of 3 h. Moreover, in the data set with Mus musculus [2], the outcome was Active. The inhibition at 10 µM against CYP1A2 is 18%; on CYP2C19, 4%; against CYP2C9, 46%; at CYP2D6 it was 45%; against CYP3A4, -7%. In addition, the Activity entry in the data set with Rattus norvegicus [3], in the data set on Rattus norvegicus [5], in the data set with Rattus norvegicus [6], in the data set on Mus musculus [10], in the data set on Rattus norvegicus [14] and in the data set on Rattus norvegicus [15] was “Non-Toxic” each time. The Activity entry with Rattus norvegicus [17] and in the data set with Rattus norvegicus [19] was “Non-Toxic” throughout. The Ratio in data set [4] is listed as 12.5. The inhibition in [7] and in data set [9] was greater than 70% in each case. Besides, the time of peak concentration (Tmax) in data set [8] came to 1 h. Besides, the AUC(0-t) in data set [11] was 4930 ng·h/mL and 13.8 µM·h. This compound also showed an IC50 in [12] of 28.6 µM. Further, in data set [12] (human, hek293), the “inhibition (INH)” value is reported as “Dose-dependent effect”. Besides, the inhibition in vivo at 10 mg/kg in the data set with Rattus norvegicus [13] came to 97%. This compound yielded a fraction unbound at 5 µM in data set [16] of 0.037. Also, the Cmax in data set [18] was 738 ng/mL and 2.07 µM.
In data set [20], `O=C(Nc1c(Cl)c[n+]([O-])cc1Cl)c1ccc(OC(F)F)c(OCC2CC2)c1` had a fraction unbound of 0.04.
`CC(=O)Nc1cc(-c2c(-c3ccc(F)cc3)nc([S@@+](C)[O-])n2C)ccn1` returned an IC50 in [21] of 0.129 µM.
`CC(C)NCC(O)COc1cccc2ccccc12` (stereo not given) [PROPRANOLOL]: the Papp at 10 µM in [22] turned out to be 71.1 ×10⁻⁶ cm/s.
For the compound `C[S+]([O-])c1ccc(-c2nc(-c3ccc(F)cc3)c(-c3ccncc3)[nH]2)cc1` (stereo not given) [SB-203580], the inhibition entry with Rattus norvegicus [23] and with Rattus norvegicus [25] was “Active” throughout. Also, the inhibition in vivo at 3 mg/kg in the data set with Rattus norvegicus [24] is 37%. The inhibition result in the data set filed under Homo sapiens is “inactive”.
For the compound `CC(=O)Nc1cc(-c2c(-c3ccc(F)cc3)nc(S(C)(=O)=O)n2C)ccn1`, the Drug metabolism result (in the data set on Liver [26]; in data set [27]; in the data set on Liver [28]) was “Metabolite_Detected” throughout.

Values taken from ChEMBL document CHEMBL4028848, “Discovery of N-{4-[5-(4-Fluorophenyl)-3-methyl-2-methylsulfanyl-3H-imidazol-4-yl]-pyridin-2-yl}-acetamide (CBS-3595), a Dual p38α MAPK/PDE-4 Inhibitor with Activity against TNFα-Related Diseases” (J Med Chem, 2017).
